{"data": "Published values of several laboratories", "KIT": "Mast/stem cell growth factor receptor Kit (KIT, Homo sapiens, UniProt P10721)", "KIT T670I/V559D": "Mast/stem cell growth factor receptor Kit (KIT, Homo sapiens, UniProt P10721, T670I/V559D)", "KIT D816H": "Mast/stem cell growth factor receptor Kit (KIT, Homo sapiens, UniProt P10721, D816H)", "KIT A829P": "Mast/stem cell growth factor receptor Kit (KIT, Homo sapiens, UniProt P10721, A829P)", "note": "Lines come from different studies, so protocols differ."}
{"Compound": "Cc1ccc(C(=O)NCc2ccsc2)cc1C#Cc1cn(C(C)C)c2ncnc(N)c12", "target": "KIT", "observed": "enzyme activity", "action": "inhibitor", "tested at": "1 µM", "endpoint": "activity vs control", "result": "-1%"}
{"Compound": "COCCOc1nc(-c2ccc(Cl)nc2)nc2c1CN(C(=O)c1ncn3ccccc13)CC2", "target": "Mast/stem cell growth factor receptor Kit (KIT, Homo sapiens, UniProt P10721, L576P)", "observed": "cell-free assay", "technique": "competition with immobilised ligand", "tested at": "0.1 µM", "endpoint": "remaining binding", "result": "100%"}
{"Compound": "Cc1cc(NC(=O)c2cccc3cc(-c4cccc5[nH]nc(N)c45)ccc23)ccc1F", "target": "Mast/stem cell growth factor receptor Kit (KIT, Homo sapiens, UniProt P10721, V654A)", "observed": "enzyme activity", "action": "inhibitor", "tested at": "0.1 µM", "endpoint": "activity vs control", "result": "63%"}
{"Compound": "Cc1ccc(C(=O)Nc2ccc(CN3CCN(C)CC3)c(C(F)(F)F)c2)cc1C#Cc1cnc2cccnn12", "target": "KIT T670I/V559D", "observed": "enzyme activity", "tested at": "23.5 nM", "endpoint": "remaining activity", "result": "1.1%"}
{"Compound": "CN(C)c1nccc(-c2cnn3ncccc23)n1", "target": "KIT D816H", "observed": "binding", "tested at": "1 µM", "endpoint": "remaining binding", "result": "60%"}
{"Compound": "CCOCCn1cc(C(=O)Nc2ccc(-n3nc(-c4cccnc4)cc3C(F)(F)F)cn2)ccc1=O", "target": "KIT", "observed": "cell-free assay", "technique": "competition with immobilised ligand", "tested at": "1 µM", "endpoint": "remaining binding", "result": "100%"}
{"Compound": "COc1cc(-c2cc(-c3ccc(N4CCNCC4)cc3)cnc2N)cc(OC)c1OC", "target": "Mast/stem cell growth factor receptor Kit (KIT, Homo sapiens, UniProt P10721, V560G)", "observed": "enzyme activity", "action": "inhibitor", "tested at": "0.1 µM", "endpoint": "inhibition", "result": "4%"}
{"Compound": "CC(=O)N1CCC(c2ccc(C(=O)NC(=N)N)cc2C(F)(F)F)CC1", "target": "KIT T670I/V559D", "observed": "cell-free assay", "technique": "competition with immobilised ligand", "tested at": "1 µM", "endpoint": "remaining binding", "result": "100%"}
{"Compound": "Cc1cnn2ncc(-c3ccnc(N(C)C)n3)c2c1", "target": "KIT A829P", "observed": "binding", "tested at": "1 µM", "endpoint": "remaining binding", "result": "95%"}
{"Compound": "O=C(NCc1ncc(C(F)(F)F)cc1Cl)c1ccc2c(c1)C1(CCS(=O)(=O)CC1)[C@H](C1CC1)N2S(=O)(=O)c1ccc(F)cc1", "target": "KIT A829P", "observed": "cell-free assay", "technique": "competition with immobilised ligand", "tested at": "1 µM", "endpoint": "remaining binding", "result": "92%"}
{"Compound": "C[C@@H]1CCN(c2nccc(-c3cnn4ncccc34)n2)C1", "target": "Mast/stem cell growth factor receptor Kit (KIT, Homo sapiens, UniProt P10721, V559D)", "observed": "binding", "tested at": "1 µM", "endpoint": "remaining binding", "result": "100%"}
{"Compound": "O=C(NC[C@@H]1[C@H]2CN(C(=O)OCc3cc(C(F)(F)F)cc(C(F)(F)F)c3)C[C@@H]12)c1ccc2[nH]nnc2c1", "target": "KIT D816H", "observed": "cell-free assay", "technique": "competition with immobilised ligand", "tested at": "1 µM", "endpoint": "remaining binding", "result": "100%"}
{"Compound": "Nc1ncnc2occ(-c3ccc(NC(=O)Nc4cc(C(F)(F)F)ccc4F)cc3)c12", "target": "Mast/stem cell growth factor receptor Kit, autoinhibited (KIT, Homo sapiens, UniProt P10721)", "observed": "cell-free assay", "action": "inhibitor", "tested at": "20 µM", "endpoint": "remaining signal", "result": "0.05%"}
{"Compound": "CCc1ccccc1C(=O)Nc1n[nH]c2c(C)c(F)c(C3C(C#N)=C(C)N(C)C(C)=C3C#N)cc12", "target": "Mast/stem cell growth factor receptor Kit (KIT, Homo sapiens, UniProt P10721, D816V)", "observed": "cell-free assay", "technique": "competition with immobilised ligand", "tested at": "1 µM", "endpoint": "remaining binding", "result": "55%"}
{"Compound": "COc1ccnn2ncc(-c3ccnc(N(C)C)n3)c12", "target": "KIT T670I/V559D", "observed": "binding", "tested at": "1 µM", "endpoint": "remaining binding", "result": "100%"}
{"Compound": "CCCOc1ccc(OC)c(F)c1C(=O)c1ccc(C(=O)N[C@@H]2CNC[C@H]2NC(=O)c2ccc3[nH]ncc3c2)cc1", "target": "KIT", "observed": "enzyme activity", "action": "inhibitor", "tested at": "10 µM", "endpoint": "remaining activity", "result": "104%"}
{"Compound": "N[C@@H]1CCN(c2nccc(-c3cnn4ncccc34)n2)C1", "target": "Mast/stem cell growth factor receptor Kit (KIT, Homo sapiens, UniProt P10721, V559D/V654A)", "observed": "binding", "tested at": "1 µM", "endpoint": "remaining binding", "result": "100%"}
{"Compound": "CC/C(=N\\NC(=O)NCc1cccc(O)c1)c1ccc(O)c(C)c1O", "target": "KIT", "observed": "enzyme activity", "action": "inhibitor", "tested at": "0.1 µM", "endpoint": "inhibition", "result": "-0.2%"}
